Here are results for one molecule from ChEMBL document CHEMBL4118104, “Design, Synthesis, and Evaluation of Orally Bioavailable Quinoline-Indole Derivatives as Innovative Multitarget-Directed Ligands: Promotion of Cell Proliferation in the Adult Murine Hippocampus for the Treatment of Alzheimer's Disease” (J Med Chem, 2018).

Common to all, as to assay type: ADME, organism-based
Data set [1] in a line: Half life in Sprague-Dawley rat at 5 mg/kg, iv administered as single dose by LC-MS/MS analysis. To be noted: in vivo. The method, boiled down:
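SD rats given 5 mg/kg intravenously, n = 3; pharmacokinetic parameters derived from plasma concentrations.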

Data set [2] can be described thus: Volume of distribution at steady state in Sprague-Dawley rat at 5 mg/kg, iv administered as single dose by LC-MS/MS analysis. To be noted: in vivo, read-out: Vdss.
Data set [3] in a line: Tmax in Sprague-Dawley rat at 30 mg/kg, po by LC-MS/MS analysis. To be noted: in vivo. The method, boiled down:
(§1)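 SD rats given a single oral gavage dose of 30 mg/kg, n = 3; plasma levels by LC-MS/MS; bioavailability computed against the 5 mg/kg intravenous arm.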

Data set [4] is described as follows: Cmax in Sprague-Dawley rat at 30 mg/kg, po by LC-MS/MS analysis. More on the design: dose 30 mg/kg, route oral. To be noted: in vivo. The method, boiled down: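 SD rats, single oral gavage 30 mg/kg, n = 3; plasma and brain drug levels taken 1 h after dosing, measured by LC-MS/MS.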
The nature of data set [5]: AUC (0 to infinity) in Sprague-Dawley rat at 30 mg/kg, po by LC-MS/MS analysis. More on the design: dose 30 mg/kg, time infinity, route oral. To be noted: in vivo.
Data set [6] in a line: MRT (0 to t) in Sprague-Dawley rat at 30 mg/kg, po by LC-MS/MS analysis. To be noted: in vivo. The method, boiled down: as §1
Data set [7] in a line: MRT (0 to infinity) in Sprague-Dawley rat at 30 mg/kg, po by LC-MS/MS analysis. To be noted: in vivo. A digest of the protocol: as §1
Data set [8] in a line: Oral bioavailability in Sprague-Dawley rat at 30 mg/kg by LC-MS/MS analysis. To be noted: in vivo. The method, boiled down:
as §1

One may read the half-life as the time needed for the level to fall by half in the phase considered. A high value points to slow loss. As usually defined, the Tmax is the time at which the peak concentration occurs. The term Cmax denotes the peak of the concentration-time curve. In general, AUC(0-inf) refers to the area under the concentration-time curve extrapolated to infinity. Higher therefore signals more exposure. A word on the MRT last: it is the average time that molecules of a dose stay in the body. As a reminder, the MRT inf is the average time that molecules of a dose stay in the body. One may read the bioavailability as the share of a dose that reaches the circulation, judged against a reference dose that is usually intravenous. Higher therefore signals good availability. In data set [1], `Cl.Oc1ccc2[nH]c(-c3ccc4c(Cl)cc(Cl)c(O)c4n3)cc2c1` showed a half-life of 0.93 h. Moreover, the Vd in data set [2] came out at 0.954 L/kg. Also, the Tmax in data set [3] worked out at 0.5 h. This molecule also had a Cmax in data set [4] of 1000 ng/mL. For the same molecule, the AUC(0-inf) in data set [5] stood at 1790 ng·h/mL. In data set [6], this molecule came in with an MRT last of 2.53 h. In data set [7], this molecule yielded an MRT inf of 4.88 h. In addition, the bioavailability in data set [8] came to 14.1%.
